Each structure is given as a SMILES string. “And” between values parts separate entries of the source, which are not always exact repeats. Equal entries are not always repeated. The source made the active and inactive calls.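 Rule for the calls: active = peak Kir2.1 potassium channel inhibition over 30% at one or more doses, plus a fitted dose response curve; inactive = no inhibition at any dose, or no curve fitted.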

The test addresses Inward rectifier potassium channel 2 (Mus musculus) (UniProt P35561). Put plainly: off-target blockade of inward rectifier Kir2.1 – cell-based, FluxOR thallium flux, CRC round 4, selectivity assay for KCNK9 inhibitor project, SAR follow-up (AID 623881). As to conditions: Kir2.1-expressing cells, FluxOR thallium flux fluorescence; for thallium flux ratio, lower = inhibition: at 30 µM (top of the series). Summed up: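 Material: Kir2.1-expressing HEK293 cells; probe or stimulus: Tl+/K+ stimulus (5x stock K2SO4 plus Tl2SO4); timing: 90 min dye load, 20 min compound, room temperature; measured by: kinetic FluxOR thallium-dye fluorescence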

Inward rectifier potassium channel 2 (Mus musculus), sequence (P35561 whole entry, looked up): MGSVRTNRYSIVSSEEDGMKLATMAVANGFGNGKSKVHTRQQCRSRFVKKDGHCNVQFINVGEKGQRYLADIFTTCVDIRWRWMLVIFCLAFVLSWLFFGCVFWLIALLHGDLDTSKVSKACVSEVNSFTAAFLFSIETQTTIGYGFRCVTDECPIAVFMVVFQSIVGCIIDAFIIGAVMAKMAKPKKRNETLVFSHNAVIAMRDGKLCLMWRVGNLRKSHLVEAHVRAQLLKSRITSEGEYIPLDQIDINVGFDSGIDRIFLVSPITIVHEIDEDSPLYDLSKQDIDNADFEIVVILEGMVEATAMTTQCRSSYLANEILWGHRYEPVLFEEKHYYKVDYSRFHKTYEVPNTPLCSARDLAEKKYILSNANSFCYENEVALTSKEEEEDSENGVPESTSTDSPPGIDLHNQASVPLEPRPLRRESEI

In general, IC50 refers to the midpoint of a concentration-inhibition curve. For `COc1ccc(CSc2nnc(-c3ccco3)n2C(C)C2CC3CCC2C3)cc1OC` (stereo not given), the concentration for half-maximal inhibition (IC50) is 18.4 µM.

For the compound `CC(C1CC2CCC1C2)n1c(SCCc2ccccn2)nnc1-c1ccco1` (stereo not given), the IC50 was 15.4 µM.

Turning to `CC(C1CC2CCC1C2)n1c(SCCc2cccc(O)c2)nnc1-c1ccco1` (stereo not given), the IC50 is 11.5 µM.

Take `CC(C1C[C@H]2CCC1C2)n1c(-c2ccsc2)n[nH]c1=S` (stereo not given in full): the half-inhibitory concentration (IC50) is 23.1 µM.

With `COc1cccc(-c2n[nH]c(=S)n2[C@H](C)[C@@H]2CC3CC[C@H]2C3)c1`, the “thallium flux ratio, lower = inhibition” value is “inactive”.

`COc1ccc(NC(=O)CSc2nnc(-c3ccco3)n2C(C)C2CC3CCC2C3)cc1OC` (stereo not given): the “thallium flux ratio, lower = inhibition” value was “inactive”.

With `COc1cccc(-c2nnc(SSc3nnc(-c4cccc(OC)c4)n3C(C)C3CC4CCC3C4)n2C(C)C2CC3CCC2C3)c1` (stereo not given), the “thallium flux ratio, lower = inhibition” value is “inactive”.

With `CC(C1CCN(C)CC1)n1c(-c2ccco2)n[nH]c1=S` (stereo not given), the “thallium flux ratio, lower = inhibition” value was “inactive”.

Consider `C[C@@H]([C@@H]1CC2CC[C@H]1C2)n1c(-c2ccco2)n[nH]c1=S`, for which the “thallium flux ratio, lower = inhibition” value is “inactive”.

`COc1ccc(CC(=O)NCc2ccccc2-c2ccccc2C(=O)NCc2ccc(F)cc2F)cc1`: the “thallium flux ratio, lower = inhibition” value is “inactive”.

Consider `COc1ccc(C(=O)CCSc2nnc(-c3ccco3)n2C(C)C2CC3CCC2C3)cc1OC` (stereo not given), for which the “thallium flux ratio, lower = inhibition” value is “inactive”.

Regarding `CC([C@@H]1CC2CC[C@H]1C2)n1c(-c2ccsc2)n[nH]c1=S` (stereo not given in full), the “thallium flux ratio, lower = inhibition” value was “inactive”.

In the case of `COc1cccc(CCSc2nnc(-c3ccco3)n2C(C)C2CC3CCC2C3)c1` (stereo not given), the IC50 was 9.06 µM.

On to `C[C@H](C1CCCCC1)n1c(-c2ccccc2F)n[nH]c1=S`, for which the “thallium flux ratio, lower = inhibition” value is “inactive”.

As to `C[C@H]([C@@H]1CC2CC[C@H]1C2)n1c(-c2ccsc2)n[nH]c1=S`, the “thallium flux ratio, lower = inhibition” value is “inactive”.

As to `CCCC(=O)C1CCN(c2ncnc3c2CN(C(=O)c2ccc(-c4ccccc4)cc2)CC3)CC1`, the “thallium flux ratio, lower = inhibition” value is “inactive”.

Consider `CC(C1CC2CCC1C2)n1c(N)nnc1-c1ccco1` (stereo not given), for which the “thallium flux ratio, lower = inhibition” value was “inactive”.

Consider `CC(C1CC2CCC1C2)n1c(-c2ccco2)nn(CCc2ccncc2)c1=S` (stereo not given), for which the “thallium flux ratio, lower = inhibition” value is “inactive”.

With `C[C@H]([C@@H]1CC2CC[C@H]1C2)n1c(-c2ccco2)n[nH]c1=S`, the “thallium flux ratio, lower = inhibition” value was “inactive”.

Consider `CC(C1CC2CCC1C2)n1c(SCC(=O)N2CCN(C)CC2)nnc1-c1ccco1` (stereo not given), for which the “thallium flux ratio, lower = inhibition” value is “inactive”.

For the compound `COc1cccc(-c2n[nH]c(=S)n2[C@H](C)C2CCCCC2)c1`, the “thallium flux ratio, lower = inhibition” value was “inactive”.

Take `C[C@H](C1CCCCC1)n1c(-c2ccsc2)n[nH]c1=S`: the “thallium flux ratio, lower = inhibition” value was “inactive”.

`CC(C1CC2CCC1C2)n1c(SCCN2CCOCC2)nnc1-c1ccco1` (stereo not given): the “thallium flux ratio, lower = inhibition” value was “inactive”.

For the compound `C[C@H]([C@@H]1CC2CC[C@H]1C2)n1c(-c2ccccc2F)n[nH]c1=S`, the “thallium flux ratio, lower = inhibition” value is “inactive”.

With `C[C@@H]([C@@H]1CC2CC[C@H]1C2)n1c(-c2ccsc2)n[nH]c1=S`, the IC50 was 23.5 µM and 25 µM.
